Screens as filed in PubChem BioAssay.
This is a sample that favours compounds with a hit; in the whole collection about 3.5% have one here.
Cneo AK release = Cryptococcus neoformans cell lysis inducers, primary screen, AK release luminescence, single concentration; lysis activity, % at 15 µM; C. neoformans lysis, adenylate kinase release luminescence, 4 h; normalised: neutral wells 0, clomiphene wells 100; AID 651654, 2012; hit rate 0.2% among 360,000;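 active = mean lysis activity across replicates of at least 80%, whatever share of replicates individually reach that level; inactive = mean lysis activity below 80%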
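Material – log-phase Cryptococcus neoformans yeast cells · Input – 5 × 10^6 yeast cells/mL · Medium – fresh YPD growth medium · Doses – single compound concentration per well · Timing – static 4 h at 37 °C with compound, 1 h detection · Detection – adenylate kinase release luminescence · Read-out – signal increase indicating cell lysis · Control set – Clomiphene as positive lysis control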
ERAP1 inh = human ERAP1 aminopeptidase inhibitors, primary screen, biochemical, single point, plate reader. Endoplasmic reticulum aminopeptidase 1 (Homo sapiens), Q9NZ08. recombinant ERAP1, Leu-AMC fluorescence, 60 min. inhibition, % at 10.7 µM. hit rate 0.15% among 340,000;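 active = mean replicate inhibition of at least 30%, or all replicates individually reaching that 30% level; inactive = mean below 30% and not every replicate reaching it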;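 note: 0% = neutral control wells and 100% = L-leucinethiol positive control wells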
PGC1a acetyl inh = inhibitors of PGC1a acetylation signal, primary screen, cell-based, U2OS, AlphaScreen, inhibitor mode. AlphaScreen anti-acetyl-lysine; with virally co-expressed GCN5 acetyltransferase. inhibition, % at 15.6 µM. hit rate 0.17% among 350,000. AID 651687, 2012;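 active = every replicate shows inhibition of at least 40%; inconclusive = mean inhibition at least 40% but some replicate below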;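 note: 0% = neutral control wells and 100% = positive control wells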
Ecoli rRNA inh = reduced GFP signal of wild-type E. coli, primary screen, bacterial rRNA inhibitor project, GFP/RFP fluorescence, OD600, single point | GFP signal change (wild-type ribosome), % (concentration not given with the values) | E. coli WT GFP vs humanized-ribosome RFP mutants, 24 h; hits give low values; DMSO median 0, no signal -100 | hit rate 1.6% among 350,000;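 active = significant combined selectivity score with lowered wild-type GFP, culture density cut under 30%, mutant RFP and density less affected; inactive = any of these conditions unmet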
FGF22 binding = binders of human FGF22 protein, primary screen, FGF22 synaptogenesis inhibitor project, biophysical, thermal shift, single point | Fibroblast growth factor 22 (Homo sapiens), Q9HCT0 | recombinant FGF22 thermal shift, SYPRO orange fluorescence; percent of sucrose octasulfate shift, DMSO zero | activity (Tm shift, normalised), % at 9.99 µM | hit rate 1.5% among 340,000 | AID 651658, 2012;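 active = mean Tm shift, scaled 0 neutral to 100 positive control, at about 1.3% or above, every replicate too, limit read from the data; inconclusive = no clear call, values can overlap the other calls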
Target sequence (Q9HCT0 whole entry, looked up): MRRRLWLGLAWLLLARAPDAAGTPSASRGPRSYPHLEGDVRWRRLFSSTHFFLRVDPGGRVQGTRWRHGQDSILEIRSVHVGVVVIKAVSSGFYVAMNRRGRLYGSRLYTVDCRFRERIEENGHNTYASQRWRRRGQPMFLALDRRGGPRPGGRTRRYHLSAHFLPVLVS
HIV Env fusion = inhibitors of HIV-1 Env-driven cell-cell fusion, primary screen, HeLa-JRFL effector, CEM21 target cells, luciferase | hit rate 1.1% among 360,000 | inhibition, % at 12.3 µM;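 active = mean replicate inhibition score of at least 50 and every replicate individually at or above 50; inconclusive = only one of the two criteria met; inactive = mean below 50 and not all replicates reaching 50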;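 note: 0% = plate neutral controls and 100% = maraviroc near 300 nM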
Starred values were filed as active, the others as inactive; ? = inconclusive; nt = not tested or not shown; [ ] = dose if it differs, or a comment.

SMILES | Cneo AK release | ERAP1 inh | PGC1a acetyl inh | Ecoli rRNA inh | FGF22 binding | HIV Env fusion
Cc1c(Cc2ccc3c(c2)OCO3)sc(NC(=O)c2cccc3ccccc23)c1C(N)=O | -2 | 0 | nt | 1 | 0 | nt
Cc1ccc(NC2=CC(=O)C(=O)c3ccccc32)c(C)c1 | 1 | -2 | 26 | nt | 0 | 58*
O=C(NNS(=O)(=O)c1ccc(Cl)cc1Cl)c1cc2ncc(C(F)(F)F)cc2s1 | 0 | -1 | 6 | -20 | 0 | 8
Cn1c(-c2ccc(Cl)cc2)ccc(C#N)c1=O | nt | nt | nt | nt | nt | 75*
CCOCCCNC(=O)c1ccc2c(c1)ncn2C1CCCC1 | 0 | nt | 7 | nt | nt | nt
CC(O)(c1ccc(F)c(F)c1)c1nc(-c2ccc3ccccc3c2)cs1 (stereo unspecified) | 0 | -2 | -2 | -16 | 0 | 15
OC1CCCN(c2c3c(nc4cc(-c5cccc(F)c5)nn24)CCCC3)C1 (stereo unspecified) | nt | 0 | nt | -35 | 0 | -10
CCn1c(CCC(=O)O)nc2cc(S(=O)(=O)N3CCOCC3)ccc21 | 6 | 1 | -1 | 8 | 1 | -11
O=C1CC(N2CCN(C/C=C/c3ccccc3)CC2)C(=O)N1Cc1ccc(N2CCCC2=O)cc1 (stereo unspecified) | 2 | nt | 14 | nt | nt | ?
CN(C)CCOC(=O)C12CC3CC(C1)CC(C(=O)OCCN(C)C)(C3)C2 | nt | nt | nt | 18 | 0 | 2
COc1ccc(-c2csc(NC(=O)CN3C(=O)C4CC=CCC4C3=O)n2)cc1 (stereo unspecified) | -1 | 1 | -13 | -5 | 0 | nt
Fc1ccc2c(c1)/C(=N/Nc1ccccn1)CCS2 | nt | 1 | 6 | -22* | 0 | -22
CC(C)OCCCn1c(=O)c2ccccc2n2c(CCC(=O)NCc3ccccn3)nnc12 | 0 | 0 | 3 | 4 | 0 | -8
CC(C)(C)CNC(=O)[C@]1(C)CCC[C@@]2(C)C3CC[C@@]4(C)C[C@]3(CCC21)CC4=O (stereo partly specified) | 0 | nt | nt | -8 | 0 | 42
CC(C)(C)OC(=O)NCCc1nnc(SCC(N)=O)o1 | -1 | nt | 2 | nt | nt | 5
O=C(NCC[C@@H]1CC[C@H](NS(=O)(=O)c2ccc(F)cc2)[C@H](CO)O1)c1ccc2c(c1)OCO2 | -5 | -7 | -2 | 0 | 0 | 14[16.7 µM]
CCC(=O)N1[C@H](CO)[C@H](c2ccc(-c3ccc(F)cc3)cc2)[C@@H]1CNC(C)=O | 82* | nt | -8 | 2 | nt | nt
CCc1cc(C(=O)c2ccc(OC)cc2)c(NC(=O)CN2CCCC2)s1 | 3 | -1 | nt | -4 | 0 | 28
Cc1ccccc1NC1=C(C(=O)c2ccccc2)N(C)S(=O)(=O)c2ccccc21 | 0 | nt | -24 | nt | nt | -56
COc1ccc(CN(C)C[C@@H]2OCCCC[C@@H](C)Oc3ccc(NC(=O)Nc4ccc(C(F)(F)F)cc4)cc3C(=O)N([C@@H](C)CO)C[C@H]2C)cc1 | 8 | -2 | -24 | 2 | -1 | 58*[16.7 µM]
C=C1CCN([C@@H](CC(C)C)C(=O)Nc2ccc(OC)cc2)S(=O)(=O)c2ccccc21 | 3 | 2 | -27 | -12 | 0 | 102*
CCOc1ccc(OCCSc2nc3ccccc3[nH]2)cc1 | -5 | -1 | 1 | -28* | 0 | nt
NNC(=O)c1nc[nH]c1C(=O)Nc1ccccn1 | nt | 1 | nt | 17 | 43* | -13
CCc1cc2c(NC(Cc3c[nH]c4ccccc34)C(=O)O)nc(C)nc2s1 (stereo unspecified) | nt | -1 | nt | -28* | 0 | 5
CCCCN1C(=O)C(CC(=O)NCCCN(C)C)CC(C(=O)N(CC)CC)=C1C (stereo unspecified) | -1 | -4 | 10 | 14 | 43* | 9
Cc1ccc(Cl)cc1-c1cc(C(=O)NCc2ccccc2)[nH]n1 | -13 | -4 | 1 | -55 | 0 | -14
Cc1sc(NC(=O)Cn2cnnn2)nc1-c1ccc(Cl)cc1 | nt | -2 | -8 | -14 | 43* | -10
CN(/N=C/Cc1nnnn1-c1ccc(Cl)cc1)c1ccccc1 | nt | -8 | nt | -22* | 0 | 9
CCCc1cc(=O)[nH]c(Nc2ccc3c(c2)OCCO3)n1 | 1 | -9 | 10 | -16* | 0 | -5
COC(=O)c1c(NC(=O)CC2SC(N)=NC2=O)sc(C)c1C (stereo unspecified) | nt | 2 | nt | nt | 44* | -47
